ChEMBL document CHEMBL2401649, “Cyclic enkephalins with a diversely substituted guanidine bridge or a thiourea bridge: synthesis, biological and structural evaluations” (J Med Chem, 2013)
pEC50, pIC50, pKi: −log10 of the molar value.

Tests used:
Mu-type opioid receptor [1] = molecular target: T1, Mu-type opioid receptor (Rattus norvegicus, UniProt P33535); test: Agonist activity at mu opioid receptor in rat brain membranes assessed as stimulation of [35S]GTPgammaS binding after 60 mins in presence of GDP; type: functional, cell membranes; conditions: for pEC50: read-out: EC50; for EC50: read-out: pEC50 (converted)
[2] = molecular target: Delta-type opioid receptor (Rattus norvegicus, UniProt P33533); test: Displacement of [3H]-DIDI from delta opioid receptor in Wistar rat brain membranes after 45 mins by liquid scintillation counting analysis; type: cell membranes, Membrane
Mu-type opioid receptor [3] = molecular target: T1, Mu-type opioid receptor; test: Displacement of [3H]-DAMGO from mu opioid receptor in Wistar rat brain membranes after 45 mins by liquid scintillation counting analysis; type: cell membranes, Membrane
Rattus norvegicus = species on record: Rattus norvegicus; test: Selectivity ratio of Ki for delta opioid receptor in Wistar rat brain membranes to Ki for mu opioid receptor in Wistar rat brain membranes; type: cell membranes; conditions: Membrane
[4] = molecular target: Kappa-type opioid receptor (Cavia porcellus, UniProt P41144); test: Displacement of [3H]-U69,593 from kappa opioid receptor in guinea pig brain membranes after 2 hrs by liquid scintillation counting analysis; type: cell membranes, Membrane
Summary of the method: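 Guinea pig brain membranes incubated 2 h at 0 °C with 0.80 nM [3H]U69,593 plus competitor. IC50 taken from log-dose displacement curves.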

Mu-type opioid receptor [5] = molecular target: Mu-type opioid receptor (Cavia porcellus, UniProt P97266); test: Agonist activity at mu opioid receptor in guinea pig ileum; type: tissue-based
Summary of the method: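 Isolated guinea pig ileum (MOR) and mouse vas deferens (DOR) bioassays; Leu-enkephalin dose-response curve run as standard on each preparation, test IC50 values normalized to it.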

Chain of Delta-type opioid receptor (P33533 whole entry): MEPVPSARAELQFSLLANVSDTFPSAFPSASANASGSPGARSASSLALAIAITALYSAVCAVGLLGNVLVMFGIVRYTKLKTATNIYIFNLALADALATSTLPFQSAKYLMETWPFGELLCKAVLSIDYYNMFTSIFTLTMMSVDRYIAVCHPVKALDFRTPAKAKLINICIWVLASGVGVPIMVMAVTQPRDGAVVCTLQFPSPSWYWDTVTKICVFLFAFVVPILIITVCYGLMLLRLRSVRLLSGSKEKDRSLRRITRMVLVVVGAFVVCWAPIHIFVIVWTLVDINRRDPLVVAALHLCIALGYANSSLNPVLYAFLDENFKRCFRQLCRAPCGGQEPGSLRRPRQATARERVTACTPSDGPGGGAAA
Chain of Kappa-type opioid receptor (P41144 whole entry): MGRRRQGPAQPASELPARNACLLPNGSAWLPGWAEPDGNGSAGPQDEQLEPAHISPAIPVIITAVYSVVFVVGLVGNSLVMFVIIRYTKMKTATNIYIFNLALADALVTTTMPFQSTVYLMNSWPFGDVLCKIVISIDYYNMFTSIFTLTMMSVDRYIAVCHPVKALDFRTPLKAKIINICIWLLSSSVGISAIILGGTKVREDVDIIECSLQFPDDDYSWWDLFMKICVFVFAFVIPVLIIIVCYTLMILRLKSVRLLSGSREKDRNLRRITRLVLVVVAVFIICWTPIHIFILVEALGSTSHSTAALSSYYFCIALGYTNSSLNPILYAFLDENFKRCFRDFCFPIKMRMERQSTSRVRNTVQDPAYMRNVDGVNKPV
T1 sequence (P33535 whole entry): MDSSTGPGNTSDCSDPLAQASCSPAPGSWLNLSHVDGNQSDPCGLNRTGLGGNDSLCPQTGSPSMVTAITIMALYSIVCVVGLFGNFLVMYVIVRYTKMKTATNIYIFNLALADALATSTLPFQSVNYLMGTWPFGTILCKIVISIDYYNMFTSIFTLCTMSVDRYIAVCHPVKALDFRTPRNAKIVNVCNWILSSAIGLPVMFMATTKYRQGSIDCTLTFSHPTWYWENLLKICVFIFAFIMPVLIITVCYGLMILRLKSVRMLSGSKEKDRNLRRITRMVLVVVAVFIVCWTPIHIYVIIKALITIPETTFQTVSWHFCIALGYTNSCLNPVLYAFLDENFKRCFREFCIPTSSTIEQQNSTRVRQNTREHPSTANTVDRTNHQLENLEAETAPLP
Chain of Mu-type opioid receptor (Cavia porcellus, UniProt P97266) (P97266 whole entry): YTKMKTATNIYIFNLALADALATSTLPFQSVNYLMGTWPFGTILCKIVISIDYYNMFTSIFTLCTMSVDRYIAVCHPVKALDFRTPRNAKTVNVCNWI

CC(C)C[C@@H]1NC(=O)[C@H](Cc2ccccc2)NC(=O)CNC(=O)[C@H](NC(=O)[C@@H](N)Cc2ccc(O)cc2)CCCN/C(N2CCCC2)=N\CCC[C@@H](C(N)=O)NC1=O
pEC50 (Mu-type opioid receptor [1]): 5.10
EC50 (Mu-type opioid receptor [1]): 8130 nM
pIC50 [2]: 6.08
pKi [2]: 6.20
pIC50 (Mu-type opioid receptor [3]): 6.63
pKi (Mu-type opioid receptor [3]): 6.76
Ratio Ki (Rattus norvegicus): 3.6

NC(=O)[C@@H]1C/N=C(/N2CCCCC2)NC[C@@H](NC(=O)[C@@H](N)Cc2ccc(O)cc2)C(=O)NCC(=O)N[C@@H](Cc2ccccc2)C(=O)N1 (stereo in doubt; 14c)
EC50 (Mu-type opioid receptor [1]): 7590 nM
pKi [2]: 5.46

CC(C)C[C@@H]1NC(=O)[C@H](Cc2ccccc2)NC(=O)CNC(=O)[C@H](NC(=O)[C@@H](N)Cc2ccc(O)cc2)CCCN/C(N(C)C)=N\CCC[C@@H](C(N)=O)NC1=O
pEC50 (Mu-type opioid receptor [1]): 5.82
EC50 (Mu-type opioid receptor [1]): 1550 nM
pIC50 [2]: 6.71
pKi [2]: 6.84
pKi [4]: < 6.30
pIC50 (Mu-type opioid receptor [3]): 7.71
pKi (Mu-type opioid receptor [3]): 7.84
Ratio Ki (Rattus norvegicus): 10.2

CN/C1=N/C[C@@H](C(N)=O)NC(=O)[C@H](Cc2ccccc2)NC(=O)CNC(=O)[C@H](NC(=O)[C@@H](N)Cc2ccc(O)cc2)CN1 (stereo in doubt; 10b)
EC50 (Mu-type opioid receptor [1]): 1620 nM

NC(=O)[C@@H]1C/N=C(/N2CCCCC2)NC[C@@H](NC(=O)[C@@H](N)Cc2ccc(O)cc2)C(=O)NCC(=O)N[C@@H](Cc2ccccc2)C(=O)N1 (stereo in doubt; 14b)
EC50 (Mu-type opioid receptor [1]): 4170 nM
pIC50 [2]: 5.31

NC(=O)[C@@H]1C/N=C(/N2CCCC2)NC[C@@H](NC(=O)[C@@H](N)Cc2ccc(O)cc2)C(=O)NCC(=O)N[C@@H](Cc2ccccc2)C(=O)N1 (stereo in doubt; 13a)
EC50 (Mu-type opioid receptor [1]): 1070 nM
pKi [4]: < 6.30

C/N=C1/NCCC[C@@H](C(N)=O)NC(=O)[C@H](CC(C)C)NC(=O)[C@H](Cc2ccccc2)NC(=O)CNC(=O)[C@H](NC(=O)[C@@H](N)Cc2ccc(O)cc2)CCCN1
pEC50 (Mu-type opioid receptor [1]): 5.91
pIC50 [2]: 6.61
pKi [2]: 6.73
pKi [4]: < 6.52
pIC50 (Mu-type opioid receptor [3]): 7.62
pKi (Mu-type opioid receptor [3]): 7.75
Ratio Ki (Rattus norvegicus): 10.3

CN(C)/C1=N/C[C@@H](C(N)=O)NC(=O)[C@H](Cc2ccccc2)NC(=O)CNC(=O)[C@H](NC(=O)[C@@H](N)Cc2ccc(O)cc2)CN1
pEC50 (Mu-type opioid receptor [1]): 5.74

NC(=O)[C@@H]1C/N=C(/N2CCCCC2)NC[C@@H](NC(=O)[C@@H](N)Cc2ccc(O)cc2)C(=O)NCC(=O)N[C@@H](Cc2ccccc2)C(=O)N1 (stereo in doubt; 14a)
EC50 (Mu-type opioid receptor [1]): 1450 nM
pIC50 (Mu-type opioid receptor [5]): 6.40

CS/C1=N/CCC[C@@H](C(N)=O)NC(=O)[C@H](CC(C)C)NC(=O)[C@H](Cc2ccccc2)NC(=O)CNC(=O)[C@H](NC(=O)[C@@H](N)Cc2ccc(O)cc2)CCCN1
pEC50 (Mu-type opioid receptor [1]): 6.19
EC50 (Mu-type opioid receptor [1]): 661 nM
pIC50 [2]: 6.60
pKi [2]: 6.72
pIC50 (Mu-type opioid receptor [3]): 7.54
pKi (Mu-type opioid receptor [3]): 7.68
Ratio Ki (Rattus norvegicus): 9.1

CC(C)C[C@@H]1NC(=O)[C@H](Cc2ccccc2)NC(=O)CNC(=O)[C@H](NC(=O)[C@@H](N)Cc2ccc(O)cc2)CCCNC(=S)NCCC[C@@H](C(N)=O)NC1=O
pEC50 (Mu-type opioid receptor [1]): 6.23
EC50 (Mu-type opioid receptor [1]): 603 nM
pIC50 [2]: 7.01
pKi [2]: 7.12
pIC50 (Mu-type opioid receptor [3]): 7.91
pKi (Mu-type opioid receptor [3]): 8.04
Ratio Ki (Rattus norvegicus): 8.3

NC(=O)[C@@H]1CNC(=S)NC[C@@H](NC(=O)[C@@H](N)Cc2ccc(O)cc2)C(=O)NCC(=O)N[C@@H](Cc2ccccc2)C(=O)N1 (stereo in doubt; 7a)
pIC50 (Mu-type opioid receptor [5]): 8.75

NC(=O)[C@@H]1C/N=C(/N2CCCC2)NC[C@@H](NC(=O)[C@@H](N)Cc2ccc(O)cc2)C(=O)NCC(=O)N[C@@H](Cc2ccccc2)C(=O)N1 (stereo in doubt; 13c)
EC50 (Mu-type opioid receptor [1]): 4790 nM
pKi [4]: < 6.30

CC(C)C[C@@H]1NC(=O)[C@H](Cc2ccccc2)NC(=O)CNC(=O)[C@H](NC(=O)[C@@H](N)Cc2ccc(O)cc2)CCCN/C(N)=N\CCC[C@@H](C(N)=O)NC1=O
pEC50 (Mu-type opioid receptor [1]): 5.52
pIC50 [2]: 6.84
pKi [2]: 6.97
pKi [4]: < 6.30
pIC50 (Mu-type opioid receptor [3]): 7.60
pKi (Mu-type opioid receptor [3]): 7.74
Ratio Ki (Rattus norvegicus): 5.9

NC(=O)[C@@H]1C/N=C(/N2CCCC2)NC[C@@H](NC(=O)[C@@H](N)Cc2ccc(O)cc2)C(=O)NCC(=O)N[C@@H](Cc2ccccc2)C(=O)N1 (stereo in doubt; 13b)
EC50 (Mu-type opioid receptor [1]): 2820 nM
pKi [4]: < 6.30

CN/C1=N/C[C@@H](C(N)=O)NC(=O)[C@H](Cc2ccccc2)NC(=O)CNC(=O)[C@H](NC(=O)[C@@H](N)Cc2ccc(O)cc2)CN1 (stereo in doubt; 10a)
EC50 (Mu-type opioid receptor [1]): 282 nM
